ChEMBL document CHEMBL3352424, “Synthesis, biological evaluation and 3D-QSAR study of hydrazide, semicarbazide and thiosemicarbazide derivatives of 4-(adamantan-1-yl)quinoline as anti-tuberculosis agents” (Eur J Med Chem, 2014)
Values after ≈ are worked out from the molar mass of the structure shown.

How the values were obtained:
[1] = tested on: L929; experiment: Cytotoxicity against mouse L929 cells assessed as reduction in cell viability up to 200 ug/ml after 5 days by MTT assay; assay type: cell-based; conditions: l929, 120 h
How it was run: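 MTT viability assay in mouse fibroblasts, run on compounds active against TB, with 200 µg/mL as the highest test concentration.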

[2] = tested on: Mycobacterium tuberculosis; experiment: Antitubercular activity against Mycobacterium tuberculosis H37Rv strain at 6.25 ug/ml by microplate alamar blue assay; assay type: functional
[3] = tested on: Mycobacterium tuberculosis; experiment: Antitubercular activity against Mycobacterium tuberculosis H37Rv strain by BACTEC 460 radiometric assay; assay type: functional, organism-based

Row | SMILES | Activity [1] | inhibition at 6.25 µg/mL [2] [%] | IC50 [3] [µM] | MIC90 [3] [µg/mL] | MIC99 [3] [µg/mL]
1 | O=C(NNC(=O)c1cc(C23CC4CC(CC(C4)C2)C3)c2ccccc2n1)Nc1cccc(F)c1 | Non-toxic | 78 | 3.8 | 6.25 (≈ 13.6 µM) | –
2 | COc1ccc(OC)c(NC(=S)NNC(=O)c2cc(C34CC5CC(CC(C5)C3)C4)c3ccccc3n2)c1 | Non-toxic | 81 | 2.82 | 6.25 (≈ 12.1 µM) | –
3 | O=C(NNC(=O)c1cc(C23CC4CC(CC(C4)C2)C3)c2ccccc2n1)Nc1ccc(F)cc1 | Non-toxic | 68 | 6.46 | 6.25 (≈ 13.6 µM) | –
4 | CCCCCNC(=O)NNC(=O)c1cc(C23CC4CC(CC(C4)C2)C3)c2ccccc2n1 | Non-toxic | 55 | 11.7 | 6.25 (≈ 14.4 µM) | –
5 | CO[C@H]1/C=C/O[C@@]2(C)Oc3c(C)c(O)c4c(O)c(c(/C=N/N5CCN(C)CC5)c(O)c4c3C2=O)NC(=O)/C(C)=C\C=C\[C@H](C)[C@H](O)[C@@H](C)[C@@H](O)[C@@H](C)[C@H](OC(C)=O)[C@@H]1C [RIFAMPIN] | – | 99 | – | – | 0.2 (≈ 0.243 µM)
6 | CCc1cccc(CC)c1NC(=O)NNC(=O)c1cc(C23CC4CC(CC(C4)C2)C3)c2ccccc2n1 | Non-toxic | 27 | 33.9 | 6.25 (≈ 12.6 µM) | –
7 | O=C(NNC(=S)Nc1ccccc1C(F)(F)F)c1cc(C23CC4CC(CC(C4)C2)C3)c2ccccc2n1 | Non-toxic | 79 | 2.88 | 6.25 (≈ 11.9 µM) | –
8 | O=C(NNC(=S)NCCc1ccccc1)c1cc(C23CC4CC(CC(C4)C2)C3)c2ccccc2n1 | Non-toxic | 47 | 14.5 | 6.25 (≈ 12.9 µM) | –
9 | O=C(NNC(=S)NC1CCCCC1)c1cc(C23CC4CC(CC(C4)C2)C3)c2ccccc2n1 | Non-toxic | 0 | – | 6.25 (≈ 13.5 µM) | –
10 | CCc1ccccc1NC(=S)NNC(=O)c1cc(C23CC4CC(CC(C4)C2)C3)c2ccccc2n1 | Non-toxic | 89 | 1.58 | 6.25 (≈ 12.9 µM) | –
11 | O=C(NNC(=O)c1cc(C23CC4CC(CC(C4)C2)C3)c2ccccc2n1)c1cccnc1 | Non-toxic | 74 | 5.13 | 6.25 (≈ 14.7 µM) | –
12 | CCCCCCCCCCCCCCCCNC(=O)NNC(=O)c1cc(C23CC4CC(CC(C4)C2)C3)c2ccccc2n1 | Non-toxic | 16 | 56.2 | 6.25 (≈ 10.6 µM) | –
13 | CCNC(=S)NNC(=O)c1cc(C23CC4CC(CC(C4)C2)C3)c2ccccc2n1 | Non-toxic | 72 | 5.89 | 6.25 (≈ 15.3 µM) | –
14 | C=CCCCCCCCCC(=O)NNC(=O)c1cc(C23CC4CC(CC(C4)C2)C3)c2ccccc2n1 | Non-toxic | 50 | 12.9 | 6.25 (≈ 12.8 µM) | –
15 | O=C(NNC(=S)Nc1ccc(OC(F)(F)F)cc1)c1cc(C23CC4CC(CC(C4)C2)C3)c2ccccc2n1 | Non-toxic | 89 | 1.45 | 6.25 (≈ 11.6 µM) | –
16 | O=C(NNC(=S)Nc1ccc([N+](=O)[O-])cc1Cl)c1cc(C23CC4CC(CC(C4)C2)C3)c2ccccc2n1 | Non-toxic | 96 | 0.49 | 6.25 (≈ 11.7 µM) | –
17 | O=C(NNC(=O)C12CC3CC(CC(C3)C1)C2)c1cc(C23CC4CC(CC(C4)C2)C3)c2ccccc2n1 | Non-toxic | 87 | 1.95 | 6.25 (≈ 12.9 µM) | –
18 | O=C(NNC(=O)c1cc(C23CC4CC(CC(C4)C2)C3)c2ccccc2n1)c1ccccc1 | Non-toxic | 12 | 107 | 6.25 (≈ 14.7 µM) | –

Row | SMILES | Activity [1] | inhibition at 6.25 µg/mL [2] [%] | IC50 [3] [µM] | MIC90 [3] [µg/mL] | MIC99 [3] [µg/mL]
19 | Cc1ccc(NC(=S)NNC(=O)c2cc(C34CC5CC(CC(C5)C3)C4)c3ccccc3n2)cc1 | Non-toxic | 23 | 45.7 | 6.25 (≈ 13.3 µM) | –
20 | CC(C)(C)c1ccc(NC(=O)NNC(=O)c2cc(C34CC5CC(CC(C5)C3)C4)c3ccccc3n2)cc1 | Non-toxic | 37 | 22.4 | 6.25 (≈ 12.6 µM) | –
21 | Cc1cc(C)c(NC(=O)NNC(=O)c2cc(C34CC5CC(CC(C5)C3)C4)c3ccccc3n2)c(C)c1 | Non-toxic | 77 | 3.89 | 6.25 (≈ 12.9 µM) | –
22 | O=C(NNC(=O)c1cc(C23CC4CC(CC(C4)C2)C3)c2ccccc2n1)NC1CCCCCCCCCCC1 | Non-toxic | 87 | 1.78 | 6.25 (≈ 11.8 µM) | –
23 | CC(C)(C)NC(=S)NNC(=O)c1cc(C23CC4CC(CC(C4)C2)C3)c2ccccc2n1 | Non-toxic | 90 | 1.58 | 6.25 (≈ 14.3 µM) | –
24 | O=C(NNC(=O)c1cc(C23CC4CC(CC(C4)C2)C3)c2ccccc2n1)c1cccc(C(F)(F)F)c1 | Non-toxic | 69 | 5.75 | 6.25 (≈ 12.7 µM) | –
25 | CCCCCCCCCCC(=O)NNC(=O)c1cc(C23CC4CC(CC(C4)C2)C3)c2ccccc2n1 | Non-toxic | 32 | 26.9 | 6.25 (≈ 12.8 µM) | –
26 | O=C(NNC(=O)c1cc(C23CC4CC(CC(C4)C2)C3)c2ccccc2n1)c1ccc2ccccc2c1 | Non-toxic | 90 | 4.68 | 6.25 (≈ 13.1 µM) | –
27 | COc1cc(NC(=S)NNC(=O)c2cc(C34CC5CC(CC(C5)C3)C4)c3ccccc3n2)cc(OC)c1OC | Non-toxic | 46 | 14.5 | 6.25 (≈ 11.4 µM) | –
28 | COc1cc(NC(=O)NNC(=O)c2cc(C34CC5CC(CC(C5)C3)C4)c3ccccc3n2)cc(OC)c1OC | Non-toxic | 22 | 41.7 | 6.25 (≈ 11.8 µM) | –
29 | O=C(NNC(=O)c1c(F)c(F)c(F)c(F)c1F)c1cc(C23CC4CC(CC(C4)C2)C3)c2ccccc2n1 | Non-toxic | 88 | 1.66 | 6.25 (≈ 12.1 µM) | –
30 | O=C(NNC(=O)c1cc(C23CC4CC(CC(C4)C2)C3)c2ccccc2n1)c1ccncc1 | Non-toxic | 56 | 11.5 | 6.25 (≈ 14.7 µM) | –
31 | O=C(NNC(=O)c1cccc2ccccc12)c1cc(C23CC4CC(CC(C4)C2)C3)c2ccccc2n1 | Non-toxic | 88 | 4.47 | 6.25 (≈ 13.1 µM) | –
32 | O=C(NNC(=O)c1cc(C23CC4CC(CC(C4)C2)C3)c2ccccc2n1)NC1CCCC1 | Non-toxic | 84 | 2.75 | 6.25 (≈ 14.4 µM) | –
33 | O=C(NNC(=S)Nc1cccc(Cl)c1Cl)c1cc(C23CC4CC(CC(C4)C2)C3)c2ccccc2n1 | Non-toxic | 74 | 4.17 | 6.25 (≈ 11.9 µM) | –
34 | O=C(NNC(=S)Nc1cccc2ccccc12)c1cc(C23CC4CC(CC(C4)C2)C3)c2ccccc2n1 | Non-toxic | 44 | 15.8 | 6.25 (≈ 12.3 µM) | –
35 | NNC(=O)c1ccncc1 [ISONIAZID] | – | – | – | – | 0.1 (≈ 0.729 µM)
